Assay results collected from several papers.
Each line is one published result; the experiments were not run side by side.
Observed: microbial growth

CCCCCCC/C=C/C(=O)N1C(=O)/C(=C(\O)c2ccc(O)cc2)C(=O)C1CC(C)C (stereo not drawn)
MIC (Stenotrophomonas maltophilia; ATCC13637): 200 µg/mL

CN[C@H](CC(C)C)C(=O)N[C@H]1C(=O)N[C@@H](CC(N)=O)C(=O)N[C@H]2C(=O)N[C@H]3C(=O)N[C@H](C(=O)N[C@H](C(=O)O)c4cc(O)cc(O)c4-c4cc3ccc4O)[C@H](O)c3ccc(c(Cl)c3)Oc3cc2cc(c3O[C@@H]2O[C@H](CO)[C@@H](O)[C@H](O)[C@H]2O[C@H]2C[C@](C)(N)[C@H](O)[C@H](C)O2)Oc2ccc(cc2Cl)[C@H]1O
MIC (Streptococcus mutans; broth dilution; ATCC25175): 0.98 µg/mL

CCCCCCC/C=C/C(=O)N1C(=O)/C(=C(\O)c2ccc(OCOCCOC)cc2)C(=O)C1CC(C)C (stereo not drawn)
MIC (Stenotrophomonas maltophilia; ATCC13637): 200 µg/mL

CC(C)Oc1c(NC(=O)c2ccc(NC(=O)[C@H](CC(N)=O)NC(=O)c3ccc(NC(=O)c4ccc(C#N)cn4)cc3)cc2)ccc(C(=O)Nc2ccc(C(=O)O)cc2)c1O
MIC (Klebsiella aerogenes; DSM30053): 0.25 µg/mL

O=c1[nH]c(NCc2ccc(Cl)c(Cl)c2)nc2ncn(CCCCCN3CCOCC3)c12
MIC (Bifidobacterium; agar dilution; 48 h): > 32 µg/mL

C/C(=C\c1ccc(C#N)cc1)C(=O)Nc1ccc(C(=O)N[C@@H](CC(N)=O)C(=O)Nc2ccc(C(=O)Nc3ccc(C(=O)Nc4ccc(C(=O)O)cc4)c(O)c3OC(C)C)cc2)cc1
MIC (Klebsiella aerogenes; DSM30053): 0.25 µg/mL

O=C(Nc1ccc2c(c1)OC(F)(F)O2)Nc1ccc(Cl)c(C(F)(F)F)c1
MIC (Klebsiella aerogenes; DSM30053): > 100 µM

CCCCCCC/C=C/C(=O)N1C(=O)/C(=C(\O)CCCC)C(=O)C1CC(C)C (stereo not drawn)
MIC (Stenotrophomonas maltophilia; ATCC13637): > 200 µg/mL

O=C1NC(=S)N/C1=C\c1c2ccccc2c(-c2ccc(N(c3ccccc3)c3ccccc3)cc2)c2ccccc12
MIC (Streptococcus pyogenes; broth dilution; ATCC19615): > 1000 µg/mL

C[C@@H](O)[C@H]1C(=O)N2C(C(=O)O)=C(S[C@@H]3CN[C@H](C(=O)N(C)C)C3)[C@H](C)[C@H]12
MIC (Stenotrophomonas maltophilia; broth dilution; clinical isolate): > 64 µg/mL

CCCCCCC/C=C/C(=O)N1C(=O)/C(=C(/C)O)C(=O)C1CCC(=O)O (stereo not drawn)
MIC (Stenotrophomonas maltophilia; ATCC13637): 200 µg/mL

O=C1NC(=S)S/C1=C\c1ccc(-c2ccc(N(c3ccccc3)c3ccccc3)cc2)cc1
MIC (Streptococcus mutans; broth dilution; ATCC25175): 1000 µg/mL

CCCCCCC/C=C/C(=O)N1C(=O)/C(=C(\O)C2CCNCC2)C(=O)C1CC(C)C (stereo not drawn)
MIC (Stenotrophomonas maltophilia; ATCC13637): 25 µg/mL

O=C1NC(=S)S/C1=C\c1ccc(-c2ccc(N(c3ccccc3)c3ccccc3)cc2)c2ccccc12
MIC (Streptococcus pyogenes; broth dilution; ATCC19615): 1000 µg/mL

O=c1[nH]c(NCc2ccc(Cl)c(Cl)c2)nc2ncn(CCN3CCOCC3)c12
MIC (Bifidobacterium; agar dilution; 48 h): > 32 µg/mL
